Experiment [1] concerns the target Diamine acetyltransferase 1 (Mus musculus) (UniProt P48026). Briefly: Compound was tested for the enzyme activity against Spermidine/spermine N1-acetyl transferase (SSAT) in L1210 cells and expressed as percent compound found in untreated controls. The experiment is classed as cell-based. In outline: (§1)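 L1210 cells were treated for 48 h at 10 µM, or at 0.2 µM for the conjugate. SSAT activity was measured as [14C]N1-acetylspermidine formed from spermidine and [14C]acetyl-CoA, expressed as percent of untreated control. The positive control was 2 µM DENSPM. Results are the mean of at least three experiments.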

In experiment [2] the test system is L1210. Description: Compound was determined for spermine (SPM) level in L1210 cells after treatment at a concentration of 100 uM and expressed as percent compound found in untreated controls. The experiment is classed as functional, Mus musculus.
A short description of experiment [3]: Compound was tested for the inhibition of spermidine transporter by using [3H]SPD transport in L1210 cell. Type of experiment: functional, cell-based, Mus musculus. In outline: (§2)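 L1210 cell suspensions were incubated in culture medium with [3H]spermidine, either alone or with graduated concentrations of competitor. Cells were pelleted, washed, digested, neutralized and scintillation-counted. Ki was derived from Lineweaver–Burk plots assuming competitive inhibition against spermidine, as the mean of two to three experiments.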

The subject of experiment [4] is L1210. Briefly: Compound was determined for spermidine (SPD) level in L1210 cells after treatment at a concentration of 100 uM and expressed as percent compound found in untreated controls. Type of experiment: functional, Mus musculus.
For experiment [5], the target named is T1, S-adenosylmethionine decarboxylase proenzyme 1 (Mus musculus) (UniProt P0DMN7).
T1 sequence (whole entry): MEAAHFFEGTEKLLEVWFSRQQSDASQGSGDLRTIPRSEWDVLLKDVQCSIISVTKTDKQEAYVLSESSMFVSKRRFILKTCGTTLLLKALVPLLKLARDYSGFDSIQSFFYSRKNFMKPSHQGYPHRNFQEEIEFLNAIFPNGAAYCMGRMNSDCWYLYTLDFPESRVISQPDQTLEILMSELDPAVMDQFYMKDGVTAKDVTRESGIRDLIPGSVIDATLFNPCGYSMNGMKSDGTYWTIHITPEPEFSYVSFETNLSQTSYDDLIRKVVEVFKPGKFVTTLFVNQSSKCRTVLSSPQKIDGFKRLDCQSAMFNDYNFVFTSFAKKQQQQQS
Briefly: Compound was tested for the enzyme activity against S-Adenosyl-methionine decarboxylase in L1210 cells and expressed as percent compound found in untreated controls. Type of experiment: cell-based. In outline:
(§3)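 L1210 cells were treated at 1 µM for 6 h. AdoMetDC activity was measured as 14CO2 released from [14C]carboxyl-labeled S-adenosyl-L-methionine and expressed as percent of untreated control. Controls were untreated cells and 1 µM DEHSPM-treated cells. Results are the mean of at least three experiments.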

Experiment [6] relates to L1210. Description: Compound was determined for putrescine (PUT) level in L1210 cells after treatment at a concentration of 100 uM and expressed as percent compound found in untreated controls. The experiment is classed as functional, Mus musculus.
The subject of experiment [7] is L1210. Description: Compound was tested for the growth inhibition of L1210 cell at a duration of 48 h. To be noted: Mus musculus, L1210, 48 h. Type of experiment: functional, cell-based.
Experiment [8] deals with T2, Ornithine decarboxylase (Mus musculus) (UniProt P00860).
T2 sequence (whole entry): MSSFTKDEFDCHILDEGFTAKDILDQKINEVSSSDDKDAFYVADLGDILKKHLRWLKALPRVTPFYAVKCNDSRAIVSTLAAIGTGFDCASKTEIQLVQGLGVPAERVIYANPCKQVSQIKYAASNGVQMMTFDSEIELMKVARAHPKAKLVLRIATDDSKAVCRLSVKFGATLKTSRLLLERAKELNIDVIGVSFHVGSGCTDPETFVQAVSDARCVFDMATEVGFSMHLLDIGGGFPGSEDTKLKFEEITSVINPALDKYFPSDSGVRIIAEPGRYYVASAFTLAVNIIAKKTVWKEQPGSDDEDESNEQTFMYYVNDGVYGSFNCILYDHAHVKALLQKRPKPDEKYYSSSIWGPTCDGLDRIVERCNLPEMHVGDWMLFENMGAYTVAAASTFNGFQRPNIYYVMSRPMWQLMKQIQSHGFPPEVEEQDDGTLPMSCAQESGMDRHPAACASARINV
Description: Compound was tested for the enzyme activity against ornithine decarboxylase (ODC) in L1210 cells and expressed as percent compound found in untreated controls. The experiment is classed as cell-based. In short, it runs like this: (§4)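 L1210 cells were treated at 1 µM for 4 h. ODC activity was measured as 14CO2 released from [14C]carboxyl-labeled L-ornithine and expressed as percent of untreated control. Controls were untreated cells and 1 µM DEHSPM-treated cells. Results are the mean of at least three experiments.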

In experiment [9] the test system is L1210. Description: Compound was determined for spermine (SPM) level in L1210 cells after treatment at a concentration of 0.2 uM and expressed as percent compound found in untreated controls. Type of experiment: functional, Mus musculus. In outline:
(§5)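 L1210 cells in RPMI-1640 with 10% FBS, HEPES-MOPS, 1 mM glutamine and 1 mM aminoguanidine were exposed to 0.2 µM during log growth for 48 h. Cells were washed three times in ice-cold incomplete medium, extracted with 0.6 N perchloric acid and freeze-fractured three times. Putrescine, spermidine and spermine were measured by HPLC and expressed as percent of untreated control.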

In experiment [10] the test system is L1210. Description: Compound was determined for putrescine (PUT) level in L1210 cells after treatment at a concentration of 0.2 uM and expressed as percent compound found in untreated controls. The experiment is classed as functional, Mus musculus. In outline: as §5
Experiment [11] concerns L1210. Description: Compound was determined for spermidine (SPD) level in L1210 cells after treatment at a concentration of 0.2 uM and expressed as percent compound found in untreated controls. The experiment is classed as functional, Mus musculus. In short, it runs like this:
as §5

Experiment [12] deals with L1210. Description: Compound was tested for the growth inhibition of L1210 cell at a duration of 96 h. The experiment is classed as functional, cell-based. The following applies: Mus musculus, L1210, 96 h.
For experiment [13], the system named is L1210. Description: Compound was determined for putrescine (PUT) level in L1210 cells after treatment at a concentration of 50 uM and expressed as percent compound found in untreated controls. Type of experiment: functional, Mus musculus. In outline:
(§6)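 Murine L1210 leukaemia cells, kept in log-phase suspension in RPMI-1640 with 10% FBS, 1 mM glutamine and 1 mM aminoguanidine at 37 °C, 5% CO2, were treated at 50 μM for 48 h. Cells were washed three times in ice-cold incomplete medium, extracted with 0.6 N perchloric acid and freeze-fractured. Putrescine, spermidine and spermine were then measured by HPLC and expressed as percent of untreated control.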

In experiment [14] the test system is L1210. Briefly: Compound was determined for spermine (SPM) level in L1210 cells after treatment at a concentration of 50 uM and expressed as percent compound found in untreated controls. Type of experiment: functional, Mus musculus. In outline:
as §6

Experiment [15] deals with L1210. Briefly: Compound was determined for spermidine (SPD) level in L1210 cells after treatment at a concentration of 50 uM and expressed as percent compound found in untreated controls. Type of experiment: functional, Mus musculus. In short, it runs like this:
as §6

The subject of experiment [16] is L1210. Briefly: Compound was determined for putrescine (PUT) level in murine L1210 cells after treatment at a concentration of 100 uM and expressed as percent compound found in untreated controls. Type of experiment: functional, Mus musculus.
Experiment [17] addresses Diamine acetyltransferase 1 (Mus musculus) (UniProt P48026). Description: Compound was tested for the enzyme activity against Spermidine/spermine N1-acetyl transferase (SSAT) in murine L1210 cells and expressed as percent compound found in untreated controls. Type of experiment: cell-based. In outline:
as §1

The test system of experiment [18] is L1210. Briefly: Compound was determined for spermine (SPM) level in murine L1210 cells after treatment at a concentration of 100 uM and expressed as percent compound found in untreated controls. Type of experiment: functional, Mus musculus.
Experiment [19] can be described thus: Compound was tested for the inhibition of spermidine transporter by using [3H]SPD transport in murine L1210 cell. The experiment is classed as functional, cell-based, Mus musculus. In outline: as §2
Experiment [20] deals with L1210. Briefly: Compound was tested for the growth inhibition of murine L1210 cell at a duration of 48 h. The following applies: Mus musculus, L1210, 48 h. Type of experiment: functional, cell-based. In outline:
(§7)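 Log-phase suspension cultures of murine L1210 cells (0.5–1.0 × 10^5 cells/mL) were grown in RPMI-1640 with 10% FBS and 1 mM aminoguanidine at 37 °C and 5% CO2. Cells were treated, reseeded and counted to give percent of control growth. IC50 is the concentration reducing growth to 50% of control after 48 or 96 h, as the mean of at least two experiments.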

Experiment [21] has as its target T2, Ornithine decarboxylase (Mus musculus). Description: Compound was tested for the enzyme activity against ornithine decarboxylase (ODC) in murine L1210 cells and expressed as percent compound found in untreated controls. The experiment is classed as cell-based. In outline:
as §4

Experiment [22] concerns L1210. Briefly: Compound was tested for the growth inhibition of murine L1210 cell at a duration of 96 h. Type of experiment: functional, cell-based. The following applies: Mus musculus, L1210, 96 h. In short, it runs like this: as §7
Experiment [23] deals with T1, S-adenosylmethionine decarboxylase proenzyme 1 (Mus musculus). Briefly: Compound was tested for the enzyme activity against S-Adenosyl-methionine decarboxylase in murine L1210 cells and expressed as percent compound found in untreated controls. The experiment is classed as cell-based. In short, it runs like this: as §3

5 molecules from ChEMBL document CHEMBL1145926, “Polyamine-iron chelator conjugate” (J Med Chem, 2003) can be followed below.

Diamine acetyltransferase 1 (Mus musculus), sequence (P48026 whole entry): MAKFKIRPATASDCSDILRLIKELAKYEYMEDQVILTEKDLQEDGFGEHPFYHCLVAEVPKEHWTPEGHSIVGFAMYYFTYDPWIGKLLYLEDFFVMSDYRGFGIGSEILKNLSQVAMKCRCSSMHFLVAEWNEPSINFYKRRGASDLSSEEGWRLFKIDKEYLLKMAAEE

Regarding `CCCNCCCCNCCCN`, the Activity stood at 500% in [1]; 103% in the experiment on L1210 [2]; 33% in the experiment with L1210 [4]; 64% in experiment [5]; 0% in the experiment on L1210 [6]; 14% in experiment [8]. In addition, in experiment [3], the affinity corresponds to a Ki of 8.5 µM. Moreover, in the experiment with L1210 [7], the IC50 (commonly the concentration that gives 50% inhibition) is above 100 µM.
With `Cc1c(O)c(=O)ccn1CCCNCCCCNCCCN`, the Activity in [1] amounted to 275%; with L1210 [9], 139%; with L1210 [10], 33%; in experiment [5], 77%; in the experiment with L1210 [11] it was 64%; in [8], 20%. Also, the affinity in [3] corresponds to a Ki of 3.7 µM. In the experiment with L1210 [12], this molecule yielded an IC50 of 0.2 µM.
As to `Cc1c(O)c(=O)ccn1C` [DEFERIPRONE], the Activity in experiment [1] was 108%; in [5], 120%; in the experiment on L1210 [13], 104%; with L1210 [14], 127%; in the experiment with L1210 [15], 117%; in experiment [8] it was 114%. For the same molecule, the Ki – broadly, the dissociation constant of the complex between target and ligand, obtained from inhibition or displacement – in experiment [3] was above 500 µM.
With `CC(=O)NCCCNCCCCNCCCN`, the Activity stood at 24% in the experiment on L1210 [16]; 180% in experiment [17]; 111% in the experiment with L1210 [18]; 71% in the experiment on L1210 [4]; 25% in [21]; 86% in experiment [23]. For the same molecule, the affinity in experiment [19] corresponds to a Ki of 10 µM. Moreover, the IC50 in the experiment with L1210 [20] and in the experiment on L1210 [22] was above 100 µM in each case.
`CCNCCCNCCCCNCCCN`: in experiment [1], the Activity amounted to 150%.
